Results reported in ChEMBL document CHEMBL4138300 (ACS Med Chem Lett, 2018).
The source made the active and inactive calls. The rule behind the calls is not given here.

Legend:
Pfeiffer [1] = test: Cytotoxicity against human Pfeiffer cells assessed as decrease in cell viability after 5 days by CellTiter-Glo reagent based luminescence assay; type: functional; conditions: 120 h
EZH2 (Homo sapiens) = test: Inhibition of human N-terminal His-tagged EZH2/flag-tagged EED/SUZ12/AEBP2/RBAP48 A677G mutant (2 to end residues) expressed in baculovirus infected Sf9 insect cells using histone H3 (1 to 50 residues)-GGK as substrate after 2 hrs in presence of SAM by fluorescence assay
[2] = AUC (0 to t) in Sprague-Dawley rat at 0.5 mg/kg, iv; type: ADME, organism-based; conditions: in vivo
How it was run: (§1)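 Single intravenous dose: rats 0.5 mg/kg, mice 1.0 mg/kg. Plasma exposure and terminal-phase parameters were calculated from the concentration–time profile. These serve as the iv reference for bioavailability.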

[3] = Oral bioavailability in ICR mouse at 10 mg/kg administered via gavage; type: ADME, organism-based; conditions: in vivo
How it was run: (§2)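 Single oral dose given as a CMC-Na suspension: rats 5 mg/kg, mice 10 mg/kg. Oral bioavailability was set against the matching iv arm (rats 0.5 mg/kg, mice 1.0 mg/kg).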

Pfeiffer [4] = test: Antitumor activity against human Pfeiffer cells xenografted in athymic nude mouse assessed as tumor growth inhibition at 100 mg/kg, po qd administered for 20 days measured twice per week; type: functional
How it was run: (§3)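 Pfeiffer xenografts were grown to about 150-200 mm³ before dosing. The compound was given orally once daily for 20 days at the dose in each line (10, 30 or 100 mg/kg), with a reference EZH2 inhibitor dosed at 100 mg/kg. Tumor growth inhibition was expressed as percent reduction in tumor size.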

[5] = Apparent clearance during terminal phase in ICR mouse at 10 mg/kg administered via oral gavage; type: ADME, organism-based; conditions: in vivo, read-out: CLz/F; how it was run: as §2
[6] = target: T1, Histone-lysine N-methyltransferase EZH2 (Homo sapiens, UniProt Q15910); test: Inhibition of EZH2 in human WSU-DLCL2 cells assessed as reduction in H3K27 trimethylation after 3 days by Western blot analysis; type: cell-based
Target sequence in this assay (Q15910 whole entry): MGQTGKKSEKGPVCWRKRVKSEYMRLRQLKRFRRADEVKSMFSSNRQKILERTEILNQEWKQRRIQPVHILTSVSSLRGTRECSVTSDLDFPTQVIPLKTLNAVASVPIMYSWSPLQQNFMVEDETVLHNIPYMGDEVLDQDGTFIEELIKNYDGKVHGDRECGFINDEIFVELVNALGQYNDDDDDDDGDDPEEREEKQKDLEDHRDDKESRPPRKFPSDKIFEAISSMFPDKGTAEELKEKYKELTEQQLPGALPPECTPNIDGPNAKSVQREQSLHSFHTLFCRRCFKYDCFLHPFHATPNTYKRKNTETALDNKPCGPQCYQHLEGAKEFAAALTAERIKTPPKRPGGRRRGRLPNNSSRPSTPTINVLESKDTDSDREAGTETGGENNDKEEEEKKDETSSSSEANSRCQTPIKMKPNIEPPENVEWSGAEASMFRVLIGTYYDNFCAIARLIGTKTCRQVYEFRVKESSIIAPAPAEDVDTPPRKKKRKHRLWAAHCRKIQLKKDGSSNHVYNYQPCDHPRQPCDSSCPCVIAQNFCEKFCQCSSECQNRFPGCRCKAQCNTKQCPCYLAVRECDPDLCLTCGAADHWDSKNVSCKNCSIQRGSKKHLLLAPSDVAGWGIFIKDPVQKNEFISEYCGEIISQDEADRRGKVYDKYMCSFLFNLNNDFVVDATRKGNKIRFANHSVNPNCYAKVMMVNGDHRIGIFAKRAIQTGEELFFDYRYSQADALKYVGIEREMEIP

[7] = Protein binding in human plasma; type: ADME, cell-free; conditions: read-out: PPB (converted)
[8] = Apparent volume of distribution during terminal phase in Sprague-Dawley rat at 5 mg/kg administered via oral gavage; type: ADME, organism-based; conditions: in vivo, read-out: Vz/F; how it was run: as §2
[9] = Protein binding in rat plasma; type: ADME, cell-free; conditions: read-out: PPB (converted)
[10] = Protein binding in mouse plasma; type: ADME, cell-free; conditions: read-out: PPB (converted)
[11] = target: T1, Histone-lysine N-methyltransferase EZH2; test: Inhibition of EZH2 in human Pfeiffer cells assessed as reduction in H3K27 trimethylation after 3 days by Western blot analysis; type: cell-based
[12] = Oral bioavailability in Sprague-Dawley rat at 5 mg/kg administered via gavage; type: ADME, organism-based; conditions: in vivo; how it was run: as §2
[13] = Half life in Sprague-Dawley rat at 5 mg/kg administered via oral gavage; type: ADME, organism-based; conditions: in vivo; how it was run: as §2
[14] = Apparent volume of distribution during terminal phase in ICR mouse at 10 mg/kg administered via oral gavage; type: ADME, organism-based; conditions: in vivo, read-out: Vz/F; how it was run: as §2
[15] = AUC (0 to t) in ICR mouse at 1 mg/kg, iv; type: ADME, organism-based; conditions: in vivo; how it was run: as §1
Rattus norvegicus = test: Apparent volume of distribution during terminal phase in Sprague-Dawley rat at 0.5 mg/kg, iv; type: ADME, organism-based; conditions: in vivo; how it was run: as §1
[16] = Mean residence time (0 to infinity) in ICR mouse at 1 mg/kg, iv; type: ADME, organism-based; conditions: in vivo; how it was run: as §1
Mus musculus [17] = test: Apparent volume of distribution during terminal phase in ICR mouse at 1 mg/kg, iv; type: ADME, organism-based; conditions: in vivo; how it was run: as §1
[18] = Half life in ICR mouse at 10 mg/kg administered via oral gavage; type: ADME, organism-based; conditions: in vivo; how it was run: as §2
[19] = Half life in rat liver microsomes; type: ADME, microsome
[20] = AUC (0 to t) in ICR mouse at 10 mg/kg administered via oral gavage; type: ADME, organism-based; conditions: in vivo; how it was run: as §2
[21] = Mean residence time (0 to infinity) in Sprague-Dawley rat at 5 mg/kg administered via oral gavage; type: ADME, organism-based; conditions: in vivo; how it was run: as §2
Mus musculus [22] = test: Toxicity in athymic nude mouse xenografted with human Pfeiffer cells assessed as body weight loss at 10 to 100 mg/kg, po qd administered for 20 days measured twice per week; type: organism-based; conditions: in vivo, 480 h
[23] = AUC (0 to t) in Sprague-Dawley rat at 5 mg/kg administered via oral gavage; type: ADME, organism-based; conditions: in vivo; how it was run: as §2
[24] = Mean residence time (0 to infinity) in ICR mouse at 10 mg/kg administered via oral gavage; type: ADME, organism-based; conditions: in vivo; how it was run: as §2
[25] = Apparent clearance during terminal phase in Sprague-Dawley rat at 5 mg/kg administered via oral gavage; type: ADME, organism-based; conditions: in vivo, read-out: CLz/F; how it was run: as §2
Pfeiffer [26] = test: Antitumor activity against human Pfeiffer cells xenografted in athymic nude mouse assessed as tumor growth inhibition at 10 mg/kg, po qd administered for 20 days measured twice per week; type: functional; conditions: 480 h, read-out: TGI; how it was run: as §3
Pfeiffer [27] = test: Antitumor activity against human Pfeiffer cells xenografted in athymic nude mouse assessed as tumor growth inhibition at 30 mg/kg, po qd administered for 20 days measured twice per week; type: functional; conditions: 480 h, read-out: TGI; how it was run: as §3
[28] = Cmax in Sprague-Dawley rat at 5 mg/kg administered via oral gavage; type: ADME, organism-based; design: dose 5 mg/kg, route oral; conditions: in vivo; how it was run: as §2
Pfeiffer [29] = test: Antitumor activity against human Pfeiffer cells xenografted in athymic nude mouse assessed as tumor growth inhibition administered po qd for 20 days measured twice per week; type: functional, organism-based
How it was run: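 Pfeiffer xenografts were grown to about 150-200 mm³ before dosing. Compound was given orally once daily for 20 days at 10, 30 or 100 mg/kg. A reference EZH2 inhibitor (100 mg/kg) was run alongside. Tumor size reduction was the efficacy read-out.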

[30] = Half life in human liver microsomes; type: ADME, microsome
[31] = Mean residence time (0 to infinity) in Sprague-Dawley rat at 0.5 mg/kg, iv; type: ADME, organism-based; conditions: in vivo; how it was run: as §1
[32] = Cmax in ICR mouse at 10 mg/kg administered via oral gavage; type: ADME, organism-based; design: dose 10 mg/kg, route oral; conditions: in vivo; how it was run: as §2
[33] = Stability of the compound in rat liver microsomes; type: ADME, microsome
[34] = Stability of the compound in human liver microsomes; type: ADME, microsome

CCc1c(N(CC)C2CCOCC2)cc2occc2c1C(=O)NCc1c(OC)cc(C)[nH]c1=O
IC50 (Pfeiffer [1]): 15 nM | IC50 (EZH2 (Homo sapiens)): 3.3 nM

CCN(c1cc2oc(C)cc2c(C(=O)NCc2c(OC)cc(C)[nH]c2=O)c1C)C1CCOCC1
IC50 (Pfeiffer [1]): 14 nM | IC50 (EZH2 (Homo sapiens)): 2.9 nM

CCN(c1cc2occc2c(C(=O)NCc2ccc(C)[nH]c2=O)c1Cl)C1CCOCC1
IC50 (Pfeiffer [1]): 150 nM | IC50 (EZH2 (Homo sapiens)): 6.5 nM

CCc1c(N(CC)C2CCOCC2)cc2oc(C3CCN(C(C)C)CC3)cc2c1C(=O)NCc1c(C)cc(C)[nH]c1=O
AUC(0-t) [2]: 325 ng·h/mL | bioavailability [3]: 16% | inhibition in vivo at 100 mg/kg (Pfeiffer [4]; 480 h, read-out: TGI): 97% | CL/F [5]: 202 mL/min/kg | IC50 [6]: 55 nM | fraction unbound [7]: 0.061 | Vd/F [8]: 24.1 L/kg | fraction unbound [9]: 0.06 | fraction unbound [10]: 0.073 | IC50 [11]: 8 nM | inhibition [11]: Dose-dependent effect | bioavailability [12]: 9% | half-life [13]: 1 h | Vd/F [14]: 21.9 L/kg | AUC(0-t) [15]: 483 ng·h/mL | Vz/F (Rattus norvegicus): 2.556 L/kg | MRT inf [16]: 1.3 h | Vz/F (Mus musculus [17]): 3.679 L/kg | half-life [18]: 1.3 h | half-life [19]: > 0.5 h | AUC(0-t) [20]: 774 ng·h/mL | MRT inf [21]: 3 h | Activity (Mus musculus [22]): Non-Toxic | AUC(0-t) [23]: 239 ng·h/mL | IC50 (Pfeiffer [1]): 6 nM | MRT inf [24]: 2.7 h | CL/F [25]: 287 mL/min/kg | inhibition in vivo at 10 mg/kg (Pfeiffer [26]): 28% | inhibition in vivo at 30 mg/kg (Pfeiffer [27]): 83% | Cmax [28]: 93 ng/mL | TGI (Pfeiffer [29]): Dose-dependent effect | half-life [30]: > 0.5 h | MRT inf [31]: 1 h | Cmax [32]: 257 ng/mL

CCN(c1cc2oc(C(F)(F)F)cc2c(C(=O)NCc2c(OC)cc(C)[nH]c2=O)c1C)C1CCOCC1
IC50 (Pfeiffer [1]): 17 nM | IC50 (EZH2 (Homo sapiens)): 2.7 nM

CCN(c1cc2oc(Cl)cc2c(C(=O)NCc2c(OC)cc(C)[nH]c2=O)c1C)C1CCOCC1
IC50 (Pfeiffer [1]): 21 nM | IC50 (EZH2 (Homo sapiens)): 0.4 nM

CCN(c1cc2occc2c(C(=O)NCc2c(C)cc(C)[nH]c2=O)c1C)C1CCOCC1
IC50 (Pfeiffer [1]): 240 nM | IC50 (EZH2 (Homo sapiens)): 4 nM

CCc1c(N(CC)C2CCOCC2)cc2oc(C3CCN(C)CC3)cc2c1C(=O)NCc1c(C)cc(C)[nH]c1=O
half-life [19]: > 1 h | AUC(0-t) [20]: 439 ng·h/mL | IC50 (Pfeiffer [1]): 7 nM | IC50 (EZH2 (Homo sapiens)): 6.1 nM | half-life [30]: > 1 h

CCN(c1cc2occc2c(C(=O)NCc2c(C(F)(F)F)cc(C)[nH]c2=O)c1C)C1CCOCC1
IC50 (Pfeiffer [1]): 3300 nM | IC50 (EZH2 (Homo sapiens)): 4.6 nM

CCN(c1cc2oc(C#N)cc2c(C(=O)NCc2c(OC)cc(C)[nH]c2=O)c1C)C1CCOCC1
IC50 (Pfeiffer [1]): 17 nM | IC50 (EZH2 (Homo sapiens)): 0.8 nM

CCc1c(N(CC)C2CCOCC2)cc2oc(CN3CCN(C)CC3)cc2c1C(=O)NCc1c(OC)cc(C)[nH]c1=O
Stability [33]: Stable | IC50 (Pfeiffer [1]): 8 nM | IC50 (EZH2 (Homo sapiens)): 0.1 nM | Stability [34]: Stable

CCN(c1cc2sccc2c(C(=O)NCc2c(C)cc(C)[nH]c2=O)c1C)C1CCOCC1
IC50 (Pfeiffer [1]): 1830 nM | IC50 (EZH2 (Homo sapiens)): 6 nM

CCN(c1cc(C(=O)NCc2c(OC)cc(C)[nH]c2=O)c2ccoc2c1)C1CCOCC1
IC50 (Pfeiffer [1]): > 5000 nM | IC50 (EZH2 (Homo sapiens)): 331 nM

CCN(c1cc(-c2ccc(CN3CCOCC3)cc2)cc(C(=O)NCc2c(C)cc(C)[nH]c2=O)c1C)C1CCOCC1 [TAZEMETOSTAT]
TGI (Pfeiffer [4]): Active | Activity (Mus musculus [22]): Non-Toxic | IC50 (Pfeiffer [1]): 38 nM

CCN(c1cc2oc(F)cc2c(C(=O)NCc2c(OC)cc(C)[nH]c2=O)c1C)C1CCOCC1
IC50 (Pfeiffer [1]): 160 nM | IC50 (EZH2 (Homo sapiens)): 4.1 nM

CCc1c(N(CC)C2CCOCC2)cc2oc(CN3CCOCC3)cc2c1C(=O)NCc1c(C)cc(C)[nH]c1=O
Stability [33]: Stable | IC50 (Pfeiffer [1]): 14 nM | IC50 (EZH2 (Homo sapiens)): 4.6 nM | Stability [34]: Stable

CCc1c(N(CC)C2CCOCC2)cc2oc(CN3CCOCC3)cc2c1C(=O)NCc1c(OC)cc(C)[nH]c1=O
Stability [33]: Stable | IC50 (Pfeiffer [1]): 3 nM | IC50 (EZH2 (Homo sapiens)): 7.8 nM | Stability [34]: Stable

CCc1c(N(CC)C2CCOCC2)cc2oc(CN3CCCCC3)cc2c1C(=O)NCc1c(OC)cc(C)[nH]c1=O
Stability [33]: Stable | IC50 (Pfeiffer [1]): 2 nM | IC50 (EZH2 (Homo sapiens)): 6.4 nM | Stability [34]: Stable

CCN(c1cc2oc(C)cc2c(C(=O)NCc2c(C)cc(C)[nH]c2=O)c1C)C1CCOCC1
IC50 (Pfeiffer [1]): 21 nM | IC50 (EZH2 (Homo sapiens)): 3.8 nM

CCN(c1cc2occc2c(C(=O)NCc2c(OC)cc(C)[nH]c2=O)c1C)C1CCOCC1
IC50 (Pfeiffer [1]): 20 nM | IC50 (EZH2 (Homo sapiens)): 4 nM

CCN(c1cc2oc(C3CC3)cc2c(C(=O)NCc2c(OC)cc(C)[nH]c2=O)c1C)C1CCOCC1
IC50 (Pfeiffer [1]): 11 nM | IC50 (EZH2 (Homo sapiens)): 0.5 nM

CCN(c1cc2occc2c(C(=O)NCc2c(OC)cc(C)[nH]c2=O)c1C(F)(F)F)C1CCOCC1
IC50 (EZH2 (Homo sapiens)): 2000 nM

CCN(c1cc2occ(C)c2c(C(=O)NCc2c(OC)cc(C)[nH]c2=O)c1C)C1CCOCC1
IC50 (Pfeiffer [1]): 1300 nM | IC50 (EZH2 (Homo sapiens)): 5.9 nM

CCc1cc(C)[nH]c(=O)c1CNC(=O)c1c(C)c(N(CC)C2CCOCC2)cc2occc12
IC50 (Pfeiffer [1]): 220 nM | IC50 (EZH2 (Homo sapiens)): 0.6 nM
